Screening data from PubChem.
Shown are actives, neighbours in structure and some others; about 2.4% of the full set was active somewhere.
NPY-Y1 PAM-ag – potentiates or activates human NPY-Y1 receptor | NPY-Y1 expressing cells, potentiator/agonist activation | P25929 | 220,000 compounds, 0.37% hits | activation, % at 3.6 µM; in the data active = activation above about 33%, passing the limit was not always enough;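 note: cells stimulated with NPY at EC10 then isoproterenol at EC100; 0% = low agonist plus stimulus and 100% = saturating agonist plus stimulus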
S1P4 antag – antagonists of human S1P4 receptor | O95977 | S1P4-expressing cells, antagonist mode, reporter read-out | inhibition, % at 4.98 µM | 220,000 compounds, 0.26% hits | AID 1510; in the data active = inhibition above about 29%;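 note: 0% = wells stimulated with agonist and 100% = vehicle wells without agonist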
Target sequence (O95977 whole entry, looked up): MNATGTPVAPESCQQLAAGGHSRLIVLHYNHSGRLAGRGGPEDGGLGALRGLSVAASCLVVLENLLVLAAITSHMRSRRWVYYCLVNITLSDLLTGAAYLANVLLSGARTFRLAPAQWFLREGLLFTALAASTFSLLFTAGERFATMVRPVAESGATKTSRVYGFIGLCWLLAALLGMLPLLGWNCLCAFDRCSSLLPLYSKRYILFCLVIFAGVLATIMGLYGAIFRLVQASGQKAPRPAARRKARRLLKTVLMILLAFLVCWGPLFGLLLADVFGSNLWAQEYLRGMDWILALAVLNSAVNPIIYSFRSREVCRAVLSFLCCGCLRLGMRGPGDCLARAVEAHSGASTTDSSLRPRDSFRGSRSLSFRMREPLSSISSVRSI
NPY2 pot ag – human NPY-Y2 potentiation or agonism, primary screen; P49146; cells expressing NPY-Y2, potentiator/agonist read-out; activation, % at 3.6 µM; 220,000 compounds, 0.45% hits; AID 1359; in the data active = activation above about 27%;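 note: cells stimulated with NPY near EC25 plus isoproterenol at EC100; 0% = vehicle plus submaximal agonist and 100% = vehicle plus saturating agonist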
NPY Y2 blocker – antagonists of human neuropeptide Y receptor Y2; NPY-Y2 expressing cells, antagonist mode; inhibition, % at 2.7 µM; 140,000 compounds, 0.99% hits;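 note: 0% = vehicle with agonist challenge and 100% = reference antagonist with challenge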
S1P4 agonist – agonists of human S1P4 receptor. O95977. S1P4-expressing cell line, agonist reporter assay. activation, % at 4.98 µM. 220,000 compounds, 0.35% hits. AID 1509; in the data active = activation above about 11%;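 note: 0% = DMSO vehicle and 100% = reference agonist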
NPY Y1 blocker – antagonists of human neuropeptide Y receptor Y1; P25929; HEK293-CNG Y1 cells, membrane potential fluorescence; NPY at EC95, then isoproterenol; inhibition, % at 3.6 µM; 200,000 compounds, 1% hits;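 active = inhibition above the campaign mean inhibition of all tested compounds plus 3 SD, cut at about 20% in these data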;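 note: 0% = DMSO wells given NPY plus isoproterenol and 100% = isoproterenol alone without NPY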
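Assay system: HEK293 cells with Y1 receptor plus CNG channel | Probe or stimulus: NPY (25 nM), isoproterenol (1 µM), Ro 20-1724 (25 µM) | Timing: Compound incubation 1 h at room temperature, readout 45 min post-stimulation | Measured by: Membrane-potential fluorescent dye readout | Benchmarks: High control isoproterenol alone, low control NPY with isoproterenol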
NPY-Y1 ant conf – confirmation of human neuropeptide Y receptor Y1 antagonists | shares compounds with NPY Y1 blocker | HEK293-CNG NPY-Y1, membrane potential fluorescence, cAMP; NPY challenge against isoproterenol-raised cAMP | inhibition, % at 3.6 µM | 1,200 compounds, 21% hits | AID 1254; in the data active = inhibition above about 20%;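 note: 0% = vehicle with agonist plus stimulus and 100% = stimulus alone without agonist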
NPY2 antag ctr – counter-screen for NPY-Y1 antagonists: human NPY-Y2 antagonism. shares compounds with NPY Y1 blocker. HEK293 NPY-Y2 CNG membrane potential fluorescence; cells given NPY, then isoproterenol. 1,200 compounds, 28% hits. inhibition, % at 3.6 µM. AID 1255;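 note: 0% = DMSO with agonist challenge and 100% = reference antagonist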
Numbers without * were called inactive; · = no result shown. Cut-off read from the data, not from the text of the source, unless noted: active = inhibition above about 17%; inactive = the rest.

SMILES | NPY-Y1 PAM-ag | S1P4 antag | NPY2 pot ag | NPY Y2 blocker | S1P4 agonist | NPY Y1 blocker | NPY-Y1 ant conf | NPY2 antag ctr
Cc1cccc(-c2nsc(SCC(=O)NCC3CCCO3)n2)c1 (configuration not stated) | 11 | -5 | -5 | · | 2 | 30* | 4 | 2
CCN1CCN(c2nc(-c3ccccc3)nc3ccccc23)CC1 | -36 | -19 | 1 | 5 | -1 | 21* | 10 | 6
CCOC(=O)c1cc2ccccc2n1CCN(CC)CC | -25 | -10 | -28 | 12 | -4 | 25* | 5 | 16
COc1ccc(N(C)S(=O)(=O)c2cccc(C(=O)NCC3CCCCC3)c2)cc1 | -19 | 0 | -20 | · | 2 | 26* | 21* | 11
CC(C)CC(c1nnnn1C1CCCC1)N1CCN(c2ccccc2F)CC1 (configuration not stated) | -10 | -3 | -2 | 14 | -1 | 27* | 24* | 12
COc1cc(S(=O)(=O)N(Cc2ccco2)C2CCCC2)ccc1-n1cnnn1 | -7 | -12 | -14 | 2 | 3 | 2 | · | ·
O=C(CCN1C(=O)C2CCCCC2C1=O)Nc1nc(-c2ccccc2)cs1 (configuration not stated) | -3 | -2 | -11 | · | 1 | · | · | ·
CC(/C=N/NC(=O)c1n[nH]c2c1CCC2)=C\c1ccccc1 | -16 | 9 | -28 | 5 | 0 | 22* | 7 | 17*
O=C(Nc1ccc([N+](=O)[O-])cc1)Nc1ccc(N2CCOCC2)c2nonc12 | -2 | -19 | -1 | · | 1 | 0 | · | ·
COC(=O)c1ccc(CN2CCC(CO)(Cc3ccccc3Cl)CC2)cc1 | 2 | -6 | 5 | · | 1 | 13 | · | ·
CC(c1ccccc1)n1c(-c2cccs2)nc2c(c(=O)c3ccccc3n2C)c1=O (configuration not stated) | -26 | -2 | -4 | · | 1 | · | · | ·
O=C(Nc1nccs1)C1CC(=O)N(c2ccc(Cl)cc2)C1 (configuration not stated) | 11 | -12 | 13 | · | -1 | -2 | · | ·
O=C1NC(=O)C(CC(=O)N(Cc2cccs2)C2(C(=O)NC3CCCC3)CCCCC2)N1 (configuration not stated) | -35 | 16 | -16 | 3 | 1 | 11 | · | ·
COc1cccc(C(C(=O)NC2CCCC2)N(CC2CCCO2)C(=O)Cc2cccs2)c1 (configuration not stated) | 12 | -13 | -10 | · | 1 | 26* | 8 | 8
COc1cccc(C(=O)N=c2sc3cc(S(C)(=O)=O)ccc3n2C)c1 | -19 | -3 | -9 | · | 0 | 2 | · | ·
CN(CCOC(=O)c1cccc(F)c1)Cc1ccccc1 | -2 | -16 | -2 | 3 | 1 | 26* | 1 | 3
COCCn1c(=NC(=O)c2cc(Cl)sc2Cl)sc2cc(S(N)(=O)=O)ccc21 | -11 | -14 | -2 | 3 | 1 | -2 | · | ·
COCCNS(=O)(=O)c1ccc(OCC(=O)OC)c(Cl)c1 | -6 | -26 | 1 | 2 | 0 | 2 | · | ·
O=C(c1ccccn1)N(Cc1cccs1)C1(C(=O)NC2CCCCC2)CCCCC1 | 8 | -30 | -11 | · | 1 | 44* | 15 | 7
O=C(NCc1ccco1)C(c1ccccc1)N(C(=O)Cc1cccs1)c1ccccc1F (configuration not stated) | 7 | 10 | -1 | 13 | 0 | 22* | 2 | 3
Clc1ccc(-c2csc(Nc3ccccc3)[n+]2Cc2ccco2)c(Cl)c1 | -6 | 0 | -10 | · | 0 | 32* | 23* | 12
CCOC(=O)N1CCN(CC(O)COc2ccccc2C(C)CC)CC1 (configuration not stated) | -9 | -11 | 3 | 2 | 2 | 0 | · | ·
CCOC(=O)CC(NC(=O)C(CC)c1ccccc1)c1ccccc1Cl (configuration not stated) | -4 | -3 | -3 | 13 | -1 | 25* | 17 | 6
CC(=O)N(CCC(Cc1ccccc1)c1ccc2c(c1)OCO2)Cc1ccccc1F (configuration not stated) | -16 | -8 | -5 | 17 | 3 | 21* | 18 | 11
COc1ccc(N=Cc2cc3c(cc2O)OC(N)=C(C#N)C3c2ccccc2)cc1 (configuration not stated) | 33 | -3 | 21 | 0 | 0 | -5 | · | ·
SMILES | NPY-Y1 PAM-ag | S1P4 antag | NPY2 pot ag | NPY Y2 blocker | S1P4 agonist | NPY Y1 blocker | NPY-Y1 ant conf | NPY2 antag ctr
CCC1(C)Cc2ccccc2-c2[nH][nH]c(=O)c21 (configuration not stated) | -6 | 2 | -3 | · | 1 | 55* | 18 | 4
CCN1C(=O)/C(=C\c2cn(CCC#N)nc2-c2ccc(F)cc2)SC1=S | 6 | 4 | -5 | -2 | 0 | 4 | · | ·
CCCn1c(=N)n(CC(O)COc2ccc(C)cc2)c2ccccc21 (configuration not stated) | -46 | 0 | -53 | · | -1 | · | · | ·
COC(=O)c1sc(NC(=O)c2ccco2)nc1C | 18 | -24 | 10 | 2 | 1 | 0 | · | ·
COC(=O)c1[nH]c(C)c(/C(O)=C2\C(=O)C(=O)N(CCN3CCOCC3)C2c2ccco2)c1C (configuration not stated) | 13 | -3 | -2 | · | 1 | · | · | ·
COCCC(=O)N(Cc1ccc2c(c1)OCO2)C(C(=O)NC1CCCCC1)c1ccncc1 (configuration not stated) | -2 | -1 | -2 | 0 | 1 | 11 | · | ·
COc1ccccc1OC(=O)c1cc(Cl)nc2ccccc12 | -2 | 14 | 3 | 0 | 0 | 21* | 14 | 17*
CCC(=O)Nc1cccc(NC(=O)c2ccc(C)cc2Cl)c1 | 4 | -11 | 0 | · | 1 | -1 | · | ·
CCN(CC)c1ccc(NC(=O)COC(=O)c2cccs2)cc1 | 3 | 2 | 0 | 5 | 2 | 21* | -1 | 2
COc1ccc(N2CCN(C(c3cccc(OC)c3OC)c3nnnn3C3CCCC3)CC2)cc1 (configuration not stated) | -43 | 8 | -13 | 9 | -2 | 23* | 22* | 9
COc1cc(NC(=O)c2cnn3c(C(F)F)cc(C4CC4)nc23)c(OC)cc1Cl | -18 | -15 | -5 | · | 1 | 1 | · | ·
O=C(CSc1ccc2c(c1)OCCO2)NCCc1ccc(Cl)cc1Cl | -44 | 4 | -21 | 12 | -3 | 20* | 8 | 7
O=C(Nc1ccc(Oc2ccc(NC(=O)Nc3ccccc3Cl)cc2)cc1)Nc1ccccc1Cl | 12 | 4 | -16 | · | -4 | · | · | ·
O=c1[nH]nc(CNc2ccc(Cl)cc2Cl)c2ccccc12 | -35 | -7 | -13 | · | 1 | 24* | 16 | 25*
O=C(Nc1cccc(Cl)c1)C1C2CCC3C(CCC21)C3(Cl)Cl (configuration not stated) | -13 | 2 | 8 | 14 | -1 | 33* | 5 | 2
CCOc1ccc(S(=O)(=O)N2c3ccccc3CC2C)cc1 (configuration not stated) | -27 | 6 | -10 | 15 | 2 | 38* | 8 | 17*
